Compound activity as filed in PubChem BioAssay.
LEDGF integ inh: blocks HIV-1 LEDGF/p75-dependent DNA integration. inhibition, % at 3.7 µM. actives 0.64% (n = 370,000). TR-FRET IN-LEDGF/p75 DNA integration, Eu/Cy5;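 active = inhibition above the screen-wide mean plus 3 SD, cut at about 13% in these data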;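 note: signal is the Cy5 over europium emission ratio at 671 and 618 nm; 0% = plate median of compound wells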
MBD2 DNA inh: blocks human MBD2 binding to methylated DNA | TR-FRET, MBD2 binding to methylated oligonucleotide | inhibition, % at 4.4 µM | actives 0.31% (n = 370,000) | Q9UBB5; in the data active = inhibition above about 13%
TDP2 absorb: TDP2 (human) inhibition, absorbance primary screen; inhibition, % at 12.8 µM; actives 0.34% (n = 370,000); recombinant TDP2, T5PNP hydrolysis, p-nitrophenol absorbance 415 nm; O95551;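 active = inhibition above the mean of all tested compounds plus 3 SD, set per campaign, cut at about 25% in these data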;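 note: 0% = DMSO with enzyme and 100% = buffer with substrate but no TDP2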
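System: recombinant human TDP2 / Amount: 120 nM TDP2 per well / Also added: 5 mM T5PNP chromogenic substrate / Doses: 12.8 µM single point, 1% DMSO / Incubation: 2 h at 37 °C / Detection: p-Nitrophenol epi absorbance / Evaluation: % inhibition relative to enzyme-containing and enzyme-free wells / Repeats: singlicate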
PRMT1 FP inh: PRMT1 (human) inhibition, primary screen; Q99873; recombinant PRMT1, activity-based probe fluorescence polarization; inhibition, % at 2.79 µM; actives 1.3% (n = 370,000); AID 652257;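 active = inhibition above about 21% made by adding two undisclosed values, limit read from the data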
SIAE inh: human SIAE inhibition, primary screen | Q9HAT2 | SIAE FP-Rh probe binding, fluorescence polarization | inhibition, % at 9.66 µM | actives 0.69% (n = 370,000);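 active = inhibition above a cutoff: mean of compounds within the control limits plus 3 SD of those, cut at about 17% in these data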;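 note: 0% = plate median of compound wells and 100% = probe without SIAE protein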
Target sequence (Q9HAT2 whole entry, looked up): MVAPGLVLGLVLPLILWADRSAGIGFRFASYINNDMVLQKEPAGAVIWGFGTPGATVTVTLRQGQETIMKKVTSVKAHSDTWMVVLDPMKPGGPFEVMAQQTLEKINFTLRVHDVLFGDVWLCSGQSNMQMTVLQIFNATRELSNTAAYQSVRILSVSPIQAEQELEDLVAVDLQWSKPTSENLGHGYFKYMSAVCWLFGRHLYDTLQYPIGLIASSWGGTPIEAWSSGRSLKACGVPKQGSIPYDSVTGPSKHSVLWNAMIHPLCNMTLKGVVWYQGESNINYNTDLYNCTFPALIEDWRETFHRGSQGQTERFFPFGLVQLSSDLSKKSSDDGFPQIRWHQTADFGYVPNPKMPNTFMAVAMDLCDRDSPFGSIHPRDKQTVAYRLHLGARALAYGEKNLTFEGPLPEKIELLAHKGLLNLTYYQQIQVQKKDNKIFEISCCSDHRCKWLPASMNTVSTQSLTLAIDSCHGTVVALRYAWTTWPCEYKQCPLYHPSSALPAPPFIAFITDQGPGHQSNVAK
UHRF1 binding: blocks human UHRF1 binding to methylated DNA. inhibition, % at 4.4 µM. actives 0.75% (n = 370,000). UHRF1 binding to methylated oligo, TR-FRET. Q96T88; in the data active = inhibition above about 21%;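 note: UHRF1 SRA domain binding a hemimethylated CpG hairpin DNA probe; 0% = median of test compound wells and 100% = reference inhibitor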
PRMT1 confirm: PRMT1 (human) inhibition, FP confirmation; shares compounds with PRMT1 FP inh; recombinant His-PRMT1, activity-based probe fluorescence polarization; inhibition, % at 2.79 µM; actives 42% (n = 3,300);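 active = mean inhibition across replicates above the hit cutoff derived for the earlier primary screen, cut at about 22% in these data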
Starred values were filed as active, the others as inactive; / = no result given. Rows were chosen to be rich in hits. Some 3.3% of all compounds tested hit in one or more screens of this group.

SMILES	LEDGF integ inh	MBD2 DNA inh	TDP2 absorb	PRMT1 FP inh	SIAE inh	UHRF1 binding	PRMT1 confirm
N#CCC[C@@H]1CC[C@]2(CCCN(C(=O)c3ccc4ccccc4n3)C2)O1	4	-5	-5	-3	0	-1	/
Cn1cnc([N+](=O)[O-])c1S(=O)(=O)c1ccc(Cl)cc1	-1	3	-13	44*	4	7	18
CCOC(=O)C1CCCN(S(=O)(=O)c2cc3c(cc2Br)CCN3C(=O)CC)C1 (stereo not given)	1	3	-2	-2	2	0	/
COC(=O)c1cccc(Cn2ccc3ccc(-c4ccc5ccn(C(=O)c6ccccc6)c5c4)cc32)c1	-2	-4	2	1	-3	-2	/
Cc1cccc(S(=O)(=O)C(C#N)c2nc3ccccc3nc2N2CCCC2)c1 (stereo not given)	5	-6	-5	25*	-12	1	5
Cc1ccccc1N1C(=O)CC(N2CCC(C(N)=O)CC2)C1=O (stereo not given)	2	9	18	73*	-1	3	-3
O=C(NN1C(=O)C2C3C=CC(O3)C2C1=O)c1cccc(Br)c1 (stereo not given)	-1	-6	-9	40*	6	0	8
O=C1C=CC(=O)N1CCCCCCCCCCN1C(=O)C=CC1=O	4	3	-13	82*	0	0	98*
S=c1[nH]nc(-c2cc3ccccc3o2)n1Cc1ccccc1	-5	-1	0	25*	8	0	16
CCC(C)N(C(=O)CSc1nnc(-c2cc(OC)c(OC)c(OC)c2)o1)C(C)CC (stereo not given)	1	-6	-7	1	7	4	/
Cc1cc(C)nc(Sc2ncnc(N)c2[N+](=O)[O-])n1	-6	1	-11	47*	-2	3	19
COc1ccc(N2C(=O)CC(SCCc3nc4ccccc4[nH]3)C2=O)cc1 (stereo not given)	6	-1	-7	26*	2	0	-2
COc1ccc(NC(=O)C2CC(=O)n3cnnc3S2)cc1 (stereo not given)	-1	-4	5	74*	5	-2	79*
CC[C@H]1/C(=C/c2ccccc2)N2C(=O)C[C@H](c3ccccc3)N=C2N1C	2	-7	5	-5	1	-3	/
CCOc1ccc(C2CC=C(C(=O)O)CN2S(=O)(=O)c2ccc(C)cc2)cc1 (stereo not given)	4	-2	-6	2	-5	-2	/
COC(=O)[C@@]1(Cc2ccc(OC)cc2)[C@H]2c3cc(C(=O)N4CCCC4)n(Cc4ccc(C)o4)c3C[C@H]2CN1C(=O)c1ccccc1	2	4	-13	39*	-2	1	3
Nc1ccc(Oc2ccc(F)cc2)nc1	2	5	0	26*	-1	-5	-3
CCOC(=O)c1c(N)sc(N)c1C(=O)OCC	0	-4	-14	31*	7	-1	56*
O=C(COc1ccc(Br)cc1)Nc1ccc(S(=O)(=O)Nc2ccccn2)cc1	0	-4	-6	-1	3	-2	/
COc1cccc(-c2ccc(CC[C@H]3O[C@H]4CC[C@@H](CO)O[C@H]4C[C@H]3NC(=O)c3cnccn3)cc2)c1	8	1	2	-2	-4	2	/
CC1(C(=O)Nc2cnc3ccccc3c2)CCN1Cc1ccc(-c2ccccc2)o1 (stereo not given)	-5	5	-4	34*	9	1	11
Cc1cc(C)nc(N2CCC(C(=O)N(C)CCc3ccccn3)CC2)n1	3	2	-3	-9	11	1	/
Cc1ccc(CNC(=O)c2c(-c3ccccc3)sc3ccccc23)o1	-1	3	-18	39*	0	7	1
CCOC(=O)CSc1nnc(NCC(=O)OC(C)C)c(=O)[nH]1	-2	4	-13	54*	15	0	67*
Nc1ccccc1Sc1ccc(C(=O)c2ccccc2C(=O)O)cc1[N+](=O)[O-]	5	-5	-20	72*	12	9	19
SMILES	LEDGF integ inh	MBD2 DNA inh	TDP2 absorb	PRMT1 FP inh	SIAE inh	UHRF1 binding	PRMT1 confirm
Nc1c(C(=O)N2CCN(c3ccccc3)CC2)nnn1Cc1ccc(Cl)cc1	-4	0	1	0	0	-1	/
CCCCn1c(N)c(Br)c(=O)[nH]c1=O	-3	0	-13	8	4	10	/
CCOc1ccc(N2C(=O)CC(NC3CCCCNC3=O)C2=O)cc1 (stereo not given)	-6	3	-4	44*	-1	2	0
C/C(=N\NC(=S)NCCc1ccccc1)c1cccs1	-1	4	-1	29*	3	0	12
Cc1cccc(NC(=S)NNC(=O)c2cccc([N+](=O)[O-])c2)c1	4	1	-5	-1	6	1	/
CN1CCCC1CCSc1ncccc1-c1nc2ccccc2[nH]1 (stereo not given)	1	3	-1	1	-2	-5	/
CCCNC(=O)N1[C@@H](CO)[C@H](c2ccc(C3=CCCC3)cc2)[C@@H]1CN(CC)S(=O)(=O)c1ccccc1[N+](=O)[O-]	-1	1	0	0	4	-2	/
CCOC(=O)C1=C(C)N=c2sc(=Cc3ccc(OCC(=O)O)cc3)c(=O)n2C1c1ccc(Cl)cc1 (stereo not given)	4	4	9	42*	-32	-3	13
Cc1ccc(-c2nc3cnccn3c2Nc2ccc3c(c2)OCCO3)o1	-2	-3	-2	27*	5	-2	2
CC(=O)c1cc(NC(=O)c2ccc(C)cc2)c(=O)oc1C	2	4	0	33*	2	2	-6
Cc1cc(N)c(NC2=CC(=O)CC(C)(C)C2)cc1C	2	-1	0	27*	1	-8	-1
CCN(C)C(=O)CNc1nnnn1-c1ccccc1	-2	0	10	-3	7	2	/
CC(C)C(=O)Oc1ccc(CO)cc1[C@H](CCN(C(C)C)C(C)C)c1ccccc1	6	-1	-6	-2	6	-1	/
C=CCNC(=O)NCC1CCN(Cc2ccc(OC)cc2)CC1	4	-2	-1	-1	2	6	/
COC(=O)C1CN(Cc2ccc(Cl)cc2)CCS(=O)(=O)N1Cc1cn(Cc2ccc(F)cc2)nn1 (stereo not given)	2	0	11	-2	2	10	/
CN1/C(=C/C(=O)c2cccs2)Sc2ccccc21	-2	-9	-14	25*	7	-6	1
COc1ccc(C=Nn2c(-c3ccc(F)cc3)n[nH]c2=S)c(OC)c1OC	-3	7	-10	30*	7	3	6
